One may read the inhibition as the drop in the measured response relative to a control, in per cent.

Some of the results follow. Calls of active or inactive are those of the source.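 The calls were made as follows, unless noted: active = mean percent inhibition of duplicate wells above the buffer-only control mean plus 3 SD of those controls; inactive = the rest.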

Potassium voltage-gated channel subfamily E member 1 (Homo sapiens) + Potassium voltage-gated channel subfamily KQT member 1 (Homo sapiens), sequence (P51787 whole entry, looked up): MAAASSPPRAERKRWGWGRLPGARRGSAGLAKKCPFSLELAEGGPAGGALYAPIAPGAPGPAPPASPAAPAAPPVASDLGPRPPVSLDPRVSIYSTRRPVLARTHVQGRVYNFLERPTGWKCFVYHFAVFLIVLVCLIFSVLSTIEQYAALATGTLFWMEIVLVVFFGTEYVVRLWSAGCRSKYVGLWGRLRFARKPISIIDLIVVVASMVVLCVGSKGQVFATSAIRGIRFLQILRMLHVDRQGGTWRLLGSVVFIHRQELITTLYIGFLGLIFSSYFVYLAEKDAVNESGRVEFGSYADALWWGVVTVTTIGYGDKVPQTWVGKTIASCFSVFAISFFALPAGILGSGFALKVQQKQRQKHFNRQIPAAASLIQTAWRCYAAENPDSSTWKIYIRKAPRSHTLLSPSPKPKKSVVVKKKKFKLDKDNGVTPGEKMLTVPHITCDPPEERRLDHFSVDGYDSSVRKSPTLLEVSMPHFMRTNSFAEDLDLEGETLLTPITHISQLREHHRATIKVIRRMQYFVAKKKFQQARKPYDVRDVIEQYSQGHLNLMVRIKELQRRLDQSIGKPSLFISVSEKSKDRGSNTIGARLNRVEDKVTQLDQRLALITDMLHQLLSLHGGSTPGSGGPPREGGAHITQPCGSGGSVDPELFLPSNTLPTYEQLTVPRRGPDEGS

The target of the first experiment is Potassium voltage-gated channel subfamily KQT member 2 (Rattus norvegicus) (UniProt O88943). Nature of the experiment: KCNQ2 channel inhibition, selectivity assay for KCNQ1 inhibitor project, cell-based (AID 651746;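 active = mean percent inhibition of the KCNQ2 thallium signal more than 5 SD above the buffer-only control wells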;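 also: KCNQ2 expressed in CHO cells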;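 as to inhibition: 0% = buffer control wells and 100% = XE-991 inhibitor control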). The conditions noted are these: KCNQ2 cells, FluxOR thallium flux fluorescence, at 10 µM; stronger effect = higher value.
Potassium voltage-gated channel subfamily KQT member 2 (Rattus norvegicus), sequence (O88943 whole entry, looked up): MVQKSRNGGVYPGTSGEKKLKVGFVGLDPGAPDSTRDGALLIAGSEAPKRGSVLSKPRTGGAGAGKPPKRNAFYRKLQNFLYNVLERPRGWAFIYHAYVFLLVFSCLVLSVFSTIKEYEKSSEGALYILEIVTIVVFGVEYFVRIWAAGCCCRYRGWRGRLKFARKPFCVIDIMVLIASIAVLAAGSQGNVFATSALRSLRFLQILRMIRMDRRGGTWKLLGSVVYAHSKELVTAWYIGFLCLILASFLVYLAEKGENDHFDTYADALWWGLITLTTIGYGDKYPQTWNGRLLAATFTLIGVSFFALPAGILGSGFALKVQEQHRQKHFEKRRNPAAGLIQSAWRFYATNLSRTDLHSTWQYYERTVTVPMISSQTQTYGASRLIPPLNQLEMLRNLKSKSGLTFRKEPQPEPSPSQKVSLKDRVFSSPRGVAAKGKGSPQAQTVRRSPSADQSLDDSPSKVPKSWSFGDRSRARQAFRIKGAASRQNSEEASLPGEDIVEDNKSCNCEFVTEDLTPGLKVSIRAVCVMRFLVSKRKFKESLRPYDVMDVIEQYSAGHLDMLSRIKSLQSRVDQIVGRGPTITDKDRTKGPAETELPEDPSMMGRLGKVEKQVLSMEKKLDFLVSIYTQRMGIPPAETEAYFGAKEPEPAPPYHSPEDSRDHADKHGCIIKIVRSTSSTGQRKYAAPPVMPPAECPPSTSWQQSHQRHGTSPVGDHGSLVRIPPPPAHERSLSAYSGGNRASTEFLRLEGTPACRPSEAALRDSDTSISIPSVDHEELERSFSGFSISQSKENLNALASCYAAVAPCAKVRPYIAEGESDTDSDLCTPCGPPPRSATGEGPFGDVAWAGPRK
In the case of `Cc1cccc(-c2nc3ccc(C(=O)NCCN4CCN(C)CC4)cc3nc2-c2cccc(C)c2)c1`, the inhibition is 107% (active).

Take `COc1ccc(C(=O)NC2CCCc3c2cnn3-c2cccc(C)c2C)c(OC)n1` (stereo not given): the inhibition was 127% (active).

`O=C(NCCc1ccccc1)c1ccc2c(c1)N(Cc1ccccc1)CCS2`: the inhibition was 101% (active).

On to `O=C(Nc1ccc2ccccc2c1)Nc1ccc2snnc2c1`, for which the compound was called inactive.

On to `Cc1nn(C)cc1N1C(=O)c2cccc3c(N)ccc(c23)C1=O`, for which the result was inactive.

With `Cn1nc(-c2ccc(Cl)cc2)c2cc(C(=O)NCc3ccco3)sc21`, the inhibition was 103% (active).

As to `COc1ccc(S(=O)(=O)/N=C2\C=C(NS(=O)(=O)c3ccccc3)C(=O)c3ccccc32)cc1`, the compound was classed as inactive.

For `Cc1ccc(-c2noc(CC(c3ccccc3)c3ccccc3)n2)cc1`, the inhibition is 77% (active).

In the case of `CC(C)OC(=O)C(C#N)c1nc2ccccc2nc1N1CCN(Cc2ccccc2)CC1` (stereo not given), the inhibition was 100% (active).

For `Cc1cccc(-n2cc(CN3CCN(C(=O)c4ncn[nH]4)CC3)c(-c3cccc(F)c3)n2)c1`, the call was inactive.

Take `COc1cc(NC(=O)c2ccccc2NS(=O)(=O)c2ccc(Cl)s2)cc(OC)c1`: the compound was classed as inactive.

On to `O=C(Nc1ccc(F)cc1)c1cccnc1N1CCOCC1`, for which the outcome was inactive.

Consider `CS(=O)(=O)N(CC(=O)Nc1ccc(Cl)c(Cl)c1)C1CCCCC1`, for which the inhibition was 63.3% (active).

Regarding `O=C(Nc1nnc(S(=O)(=O)N2CCCCCC2)s1)c1cccc(Br)c1`, the compound was called inactive.

With `CNC(=O)c1ccsc1NC(=O)c1ccc(S(=O)(=O)N2CCc3ccccc32)cc1`, the inhibition is 115% (active).

In the case of `Fc1ccc2[nH]c3c(N4CCSCC4)ncnc3c2c1`, the call was inactive.

With `O=C(NC(=S)Nc1ccccc1C(=O)O)c1ccc(-c2ccc(Br)cc2)o1`, the call was inactive.

Regarding `c1ccc2c(c1)C(=NC1CCCCC1)NC2=NC1CCCCC1`, the outcome was inactive.

Consider `O=C(NCC(F)(F)F)Nc1nnc(C(F)(F)F)s1`, for which the call was inactive.

Turning to `CCOC(=O)c1ccc(NC(=O)Cn2cnc3cc(C)c(C)cc32)cc1`, the compound was called inactive.

For `CC(C(=O)NCC1CCCCC1)N(C)Cc1cccc(Cl)c1` (stereo not given), the inhibition is 76% (active).

Take `Cc1oc2c(F)c(F)c(F)c(F)c2c1S(=O)(=O)Nc1cccc(C(F)(F)F)c1`: the outcome was inactive.

`CCCC(=O)N1CCN(c2nnc(-c3ccc(C)cc3)c3ccccc23)CC1`: the inhibition is 75% (active).

As to `S=C(Nc1cccc(Cl)c1)Nc1ccc2c(c1)OCCO2`, the outcome was inactive.

With `CC(=O)N1CCCc2cc(S(=O)(=O)N3CCCC(C(=O)N4CCN(c5cccc(Cl)c5)CC4)C3)ccc21` (stereo not given), the inhibition is 134% (active).

As to `CCOC(=O)c1c(NC(=O)C(C)Sc2c[nH]c3ccccc23)sc2c1CCC2` (stereo not given), the inhibition is 105% (active).

On to `COC(=O)c1cc(NC(=O)c2cc(C(C)(C)C)nn2Cc2cccc(C)c2)ccc1N1CCOCC1`, for which the inhibition is 80.3% (active).

Take `CCCN1Cc2cccc(C(=O)NCc3ccccc3)c2C1=O`: the compound was classed as inactive.

Regarding `Oc1ccc2ccc3cccc[n+]3c2c1`, the call was inactive.

On to `CSc1nccc(NC(=O)c2ccc(C(C)(C)C)cc2)n1`, for which the inhibition was 105% (active).

As to `COc1ccc(-c2cc(C(F)(F)F)nc(S(C)(=O)=O)n2)cc1OC`, the outcome was inactive.

On to `FC(F)Oc1ccc(NC(=S)NCc2ccco2)cc1Cl`, for which the call was inactive.

As to `Cc1cccc(NC(=S)Nc2ccc(Cl)c(Cl)c2)c1`, the outcome was inactive.

For the compound `Cc1c(C(=O)OC(C)C)sc(NC(=O)c2cccnc2)c1C#N`, the inhibition was 78% (active).

As for `COc1cccc(-c2cnc(OC(C)(C)C)nc2OC(C)(C)C)c1`, the inhibition was 61% (active).

The target of a further experiment is Potassium voltage-gated channel subfamily E member 1 (Homo sapiens) + Potassium voltage-gated channel subfamily KQT member 1 (Homo sapiens) (UniProt P15382+P51787). The experiment can be described thus: KCNQ1/KCNE1 channel inhibition, selectivity assay for KCNQ1 inhibitor project, CHO-K1 cells, thallium flux, FluxOR (AID 652147).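 As to inhibition: 0% = buffer only wells and 100% = XE-991 inhibitor control.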 The note with it: FluxOR thallium flux fluorescence, at 10 µM; stronger effect = higher value. In short, it runs like this:
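Probe or stimulus: depolarizing thallium/potassium stimulus, 5x stock with 12.5 mM Tl2SO4 and K2SO4. System: KCNQ1/KCNE1 potassium channel-expressing cells, plated overnight. Timing: dye 90 min and compound 20 min at room temperature. Signal: kinetic FluxOR thallium-sensitive fluorescence, 1 Hz sampling, 150 s post-stimulus.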
Regarding `Cc1cccc(-c2nc3ccc(C(=O)NCCN4CCN(C)CC4)cc3nc2-c2cccc(C)c2)c1`, the inhibition was 118% (active).

As to `COc1ccc(C(=O)NC2CCCc3c2cnn3-c2cccc(C)c2C)c(OC)n1` (stereo not given), the inhibition is 184% (active).

Consider `O=C(NCCc1ccccc1)c1ccc2c(c1)N(Cc1ccccc1)CCS2`, for which the inhibition is 72% (active).

For `O=C(Nc1ccc2ccccc2c1)Nc1ccc2snnc2c1`, the outcome was inactive.

Take `Cc1ccccc1C(=O)OC1OC(=O)C(Cl)=C1Nc1ccccc1` (stereo not given): the inhibition was 65% (active).

`Cc1nn(C)cc1N1C(=O)c2cccc3c(N)ccc(c23)C1=O`: the result was inactive.

Turning to `Cn1nc(-c2ccc(Cl)cc2)c2cc(C(=O)NCc3ccco3)sc21`, the result was inactive.

On to `COc1ccc(S(=O)(=O)/N=C2\C=C(NS(=O)(=O)c3ccccc3)C(=O)c3ccccc32)cc1`, for which the outcome was inactive.

Regarding `O=C(Nc1ccc(Cl)cc1)Nc1ccc(Oc2cccnc2)nc1`, the result was inactive.

Consider `CCc1cc(C(c2ccccc2OC)N2CCOCC2)c(NC(=O)c2ccccc2)s1` (stereo not given), for which the inhibition is 132% (active).

For the compound `Cc1ccc(-c2noc(CC(c3ccccc3)c3ccccc3)n2)cc1`, the inhibition was 116% (active).

On to `Cc1ccccc1OCC(=O)Nc1ccc(N2CCN(C(=O)C(C)C)CC2)c(Cl)c1`, for which the inhibition was 51% (active).

For `CC(C)OC(=O)C(C#N)c1nc2ccccc2nc1N1CCN(Cc2ccccc2)CC1` (stereo not given), the result was inactive.

On to `Cc1cccc(-n2cc(CN3CCN(C(=O)c4ncn[nH]4)CC3)c(-c3cccc(F)c3)n2)c1`, for which the result was inactive.

Consider `COc1cc(NC(=O)c2ccccc2NS(=O)(=O)c2ccc(Cl)s2)cc(OC)c1`, for which the result was inactive.

Regarding `O=C(Nc1ccc(F)cc1)c1cccnc1N1CCOCC1`, the inhibition was 53.5% (active).

Take `CS(=O)(=O)N(CC(=O)Nc1ccc(Cl)c(Cl)c1)C1CCCCC1`: the outcome was inactive.

With `O=C(Nc1nnc(S(=O)(=O)N2CCCCCC2)s1)c1cccc(Br)c1`, the outcome was inactive.

In the case of `CNC(=O)c1ccsc1NC(=O)c1ccc(S(=O)(=O)N2CCc3ccccc32)cc1`, the inhibition is 170% (active).

As for `Fc1ccc2[nH]c3c(N4CCSCC4)ncnc3c2c1`, the result was inactive.

On to `O=C(NC(=S)Nc1ccccc1C(=O)O)c1ccc(-c2ccc(Br)cc2)o1`, for which the inhibition is 78% (active).

Turning to `c1ccc2c(c1)C(=NC1CCCCC1)NC2=NC1CCCCC1`, the result was inactive.

In the case of `O=C(NCC(F)(F)F)Nc1nnc(C(F)(F)F)s1`, the outcome was inactive.

Take `CCOC(=O)c1ccc(NC(=O)Cn2cnc3cc(C)c(C)cc32)cc1`: the inhibition was 55% (active).

In the case of `CC(C(=O)NCC1CCCCC1)N(C)Cc1cccc(Cl)c1` (stereo not given), the inhibition was 84% (active).

Turning to `Cc1oc2c(F)c(F)c(F)c(F)c2c1S(=O)(=O)Nc1cccc(C(F)(F)F)c1`, the outcome was inactive.

In the case of `CCCC(=O)N1CCN(c2nnc(-c3ccc(C)cc3)c3ccccc23)CC1`, the inhibition is 78% (active).

With `S=C(Nc1cccc(Cl)c1)Nc1ccc2c(c1)OCCO2`, the inhibition was 47% (active).

For `CC(=O)N1CCCc2cc(S(=O)(=O)N3CCCC(C(=O)N4CCN(c5cccc(Cl)c5)CC4)C3)ccc21` (stereo not given), the inhibition is 140% (active).

On to `CCOC(=O)c1c(NC(=O)C(C)Sc2c[nH]c3ccccc23)sc2c1CCC2` (stereo not given), for which the inhibition was 155% (active).

For the compound `COC(=O)c1cc(NC(=O)c2cc(C(C)(C)C)nn2Cc2cccc(C)c2)ccc1N1CCOCC1`, the inhibition was 154% (active).

Turning to `CCCN1Cc2cccc(C(=O)NCc3ccccc3)c2C1=O`, the inhibition is 80% (active).

Take `Oc1ccc2ccc3cccc[n+]3c2c1`: the outcome was inactive.

As to `CSc1nccc(NC(=O)c2ccc(C(C)(C)C)cc2)n1`, the inhibition is 144% (active).

On to `COc1ccc(-c2cc(C(F)(F)F)nc(S(C)(=O)=O)n2)cc1OC`, for which the inhibition was 77.5% (active).

Regarding `Cc1nnc(SC(C(=O)Nc2cc(Cl)cc(Cl)c2)c2ccccc2)[nH]c1=O` (stereo not given), the outcome was inactive.

As for `FC(F)Oc1ccc(NC(=S)NCc2ccco2)cc1Cl`, the inhibition was 38% (active).

Take `Cc1cccc(NC(=S)Nc2ccc(Cl)c(Cl)c2)c1`: the outcome was inactive.

Turning to `Cc1c(C(=O)OC(C)C)sc(NC(=O)c2cccnc2)c1C#N`, the inhibition is 48.5% (active).

With `COc1cccc(-c2cnc(OC(C)(C)C)nc2OC(C)(C)C)c1`, the inhibition was 94.5% (active).

The record behind these values is PubChem BioAssay.
